Assay results from PMC11522000 (Nature Microbiology, 2024).
In brackets after ≈: the same amount, converted by molar mass.

How the values were obtained:
[1] = 2 weeks GLP rat toxicology study with toxicokinetics; assay type: in vivo; conditions: both, Wistar, plasma, po, 1000 mg/kg/day, EDI048 1000 mg/kg/day; for AUC(0-t): AUC0-8, rat
How it was run: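 Male and female Wistar rats were about 7–8 weeks old at receipt and 9–10 weeks old at the start of dosing. They were dosed for 2 weeks at 50, 250 and 1000 mg/kg/day, with toxicokinetic plasma sampling.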

HsPI(4)K = HsPI(4)K (Homo sapiens, UniProt Q9UBF8); assay: PI; assay type: biochemical; conditions: HsPI(4)K IC50, 3 μM ATP
Chain of HsPI(4)K (Q9UBF8 523-816 limits assumed): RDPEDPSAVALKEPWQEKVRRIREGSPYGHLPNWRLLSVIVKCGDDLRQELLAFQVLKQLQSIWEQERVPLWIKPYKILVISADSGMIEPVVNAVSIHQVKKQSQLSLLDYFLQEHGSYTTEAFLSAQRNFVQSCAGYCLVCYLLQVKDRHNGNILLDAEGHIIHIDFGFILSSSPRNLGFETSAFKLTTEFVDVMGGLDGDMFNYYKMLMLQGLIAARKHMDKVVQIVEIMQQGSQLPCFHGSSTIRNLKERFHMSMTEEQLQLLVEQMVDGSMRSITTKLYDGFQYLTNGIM

[2] = 2 weeks GLP dog toxicology study with toxicokinetics; assay type: in vivo; conditions: both, beagle, dog, plasma, po, 1000 mg/kg/day, EDI048 1000 mg/kg/day; for AUC(0-t): AUC0-8, dog
CpPI(4)K = target: T1, CpPI(4)K (Cryptosporidium parvum, UniProt Q5CVD3); assay: PI; assay type: biochemical, C. parvum
T1 sequence (Q5CVD3 1-1114): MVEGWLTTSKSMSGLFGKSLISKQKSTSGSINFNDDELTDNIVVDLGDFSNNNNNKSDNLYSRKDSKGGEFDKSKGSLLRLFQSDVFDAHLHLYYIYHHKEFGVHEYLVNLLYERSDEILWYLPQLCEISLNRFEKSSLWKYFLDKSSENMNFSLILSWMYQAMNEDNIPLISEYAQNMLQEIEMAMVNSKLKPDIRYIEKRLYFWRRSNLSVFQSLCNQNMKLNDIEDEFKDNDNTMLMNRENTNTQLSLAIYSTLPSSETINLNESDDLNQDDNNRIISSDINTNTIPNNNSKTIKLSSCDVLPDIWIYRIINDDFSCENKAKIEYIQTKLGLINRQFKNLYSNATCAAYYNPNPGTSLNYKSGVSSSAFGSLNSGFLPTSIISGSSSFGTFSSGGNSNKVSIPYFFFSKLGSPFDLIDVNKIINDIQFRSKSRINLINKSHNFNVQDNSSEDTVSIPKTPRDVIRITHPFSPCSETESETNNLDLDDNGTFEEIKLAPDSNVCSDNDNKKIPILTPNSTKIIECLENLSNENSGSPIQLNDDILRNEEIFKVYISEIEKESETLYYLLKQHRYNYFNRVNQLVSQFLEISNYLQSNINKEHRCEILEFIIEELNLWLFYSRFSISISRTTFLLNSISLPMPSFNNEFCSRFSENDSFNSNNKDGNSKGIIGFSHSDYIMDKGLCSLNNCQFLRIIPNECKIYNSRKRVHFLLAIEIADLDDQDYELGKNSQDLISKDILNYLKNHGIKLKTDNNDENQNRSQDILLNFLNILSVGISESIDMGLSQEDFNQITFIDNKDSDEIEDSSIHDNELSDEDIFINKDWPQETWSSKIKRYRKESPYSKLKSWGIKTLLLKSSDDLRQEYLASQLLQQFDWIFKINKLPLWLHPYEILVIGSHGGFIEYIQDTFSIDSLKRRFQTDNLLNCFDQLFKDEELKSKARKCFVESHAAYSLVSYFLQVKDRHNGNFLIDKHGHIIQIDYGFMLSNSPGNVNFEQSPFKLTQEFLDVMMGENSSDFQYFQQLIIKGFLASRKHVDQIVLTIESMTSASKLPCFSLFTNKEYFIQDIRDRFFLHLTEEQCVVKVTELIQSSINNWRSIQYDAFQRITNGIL
How it was run: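 Enzyme was pre-incubated with compound for 5 min at room temperature. The reaction was started with substrate mix at twice final strength (PI, ATP, Tris-HCl pH 7.5, DTT, 0.05% Triton X-100, MnCl2) and run 50 min at room temperature. ADP was measured by ADP-Glo luminescence. IC50s came from in-plate duplicate 10-point 3-fold dilutions, with DMSO and reference-inhibitor controls. The C. parvum enzymes (wild type and mutants) were full-length proteins expressed from baculovirus in Sf21 cells.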

Cytotoxicity assay = assay type: cell-based, human; conditions: human, HepG2 cells (ATCC CRL-10741), HepG2 CC50, 96 h
Plasma stability [3] = assay type: in vitro ADME; conditions: human
How it was run: (§1)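 Test compound was added to plasma and incubated at 37 °C in a shaking water bath, with samples taken at sequential timepoints. Samples were quenched with ice-cold acetonitrile and analysed by LC-MS/MS, and half-life was calculated from the depletion rate.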

[4] = Stability in intestinal S9 fraction; assay type: in vitro ADME; conditions: human
How it was run: (§2)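 Test compound added to intestinal S9 fraction of each species to start the reaction. Incubated in a shaking water bath at 37 °C, with samples taken at sequential timepoints. Samples quenched with ice-cold acetonitrile and analysed by LC-MS/MS. Half-life calculated from the rate of parent compound depletion.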

[5] = Stability in intestinal S9 fraction; assay type: in vitro ADME; conditions: mouse
How it was run: as §2

[6] = High-throughput equilibrium solubility; assay type: physicochemical; conditions: thermodynamic from solid
How it was run: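 Equilibrium solubility was measured by a miniaturized shake-flask method with HPLC quantification.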

P-glycoprotein (MDR1) = assay: MDCK MDR1 permeability and efflux; assay type: in vitro ADME; conditions: dog
[7] = Hepatocytes metabolic stability; assay type: in vitro ADME; conditions: mouse; for half-life: hepatocytes
How it was run: (§3)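 Test compound was incubated with liver microsomes or hepatocytes of each species, and parent depletion was quantified by LC-MS/MS. From this, in vitro half-life and intrinsic clearance were derived, along with predicted metabolic clearance and hepatic extraction ratio.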

Plasma stability [8] = assay type: in vitro ADME; conditions: mouse
How it was run: as §1

C. parvum = assay: Mouse efficacy study; assay type: in vivo, C57BL/6 IFN-γ-knockout mice; conditions: oral 10 mg kg^−1, 5 days; nitazoxanide 100 mg kg^−1
[9] = In vivo pharmacokinetic analysis; design: species or system mouse; conditions: male, C57BL/6, mouse, plasma
How it was run: (§4)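 Animals were male C57BL/6 mice (8–10 weeks), Wistar rats (8–10 weeks) and beagle dogs (12–14 weeks). Each received oral and i.v. doses, with plasma sampling for PK parameters.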

[10] = Hepatocytes metabolic stability; assay type: in vitro ADME; conditions: human
How it was run: as §3

[11] = In vivo pharmacokinetic analysis; conditions: male, Beagle, dog, plasma
How it was run: as §4

COC(=O)c1cc(N(C)C(=O)c2ccn3ncc(-c4ccc(C(=O)O)cc4)c3c2)ccc1Cl [Compound 7, 4-(5-((4-chloro-3-(methoxycarbonyl)phenyl)(methyl)carbamoyl)pyrazolo[1,5-a]pyridin-3-yl)benzoic acid]
AUC(0-t) ([1]; day 14): 0.000221 µg·h/mL | Cmax ([1]; day 14): 0.046 ng/mL | Tmax ([1]; day 1): 3 h | Tmax ([1]; day 14): 1 h | IC50 (HsPI(4)K): 11.3 µM | AUC(0-t) ([2]; day 1): 0.642 µg·h/mL | AUC(0-t) ([2]; day 14): 1.18 µg·h/mL | Cmax ([2]; day 14): 224 ng/mL | Tmax ([2]; day 1): 1.6 h | Tmax ([2]; day 14): 2.2 h | IC50 (CpPI(4)K; CpPI(4)K IC50, 3 μM ATP): 0.076 µM | CC50 at 96 h (Cytotoxicity assay): > 100 µM

COC(=O)c1cc(Cl)ccc1N(C)C(=O)c1ccn2ncc(-c3ccc(C(N)=O)cc3)c2c1 [Compound 5, methyl 2-(3-(4-carbamoylphenyl)-N-methylpyrazolo[1,5-a]pyridine-5-carboxamido)-5-chlorobenzoate]
half-life (Plasma stability [3]): > 2 h | half-life [4]: 1.77 h | half-life [5]: 1 h | IC50 (HsPI(4)K): 0.203 ± 0.047 µM | solubility ([6]; FaSSIF): 147 µM (≈ 68 µg/mL) | solubility ([6]; pH 6.8, aqueous buffer): 110 µM (≈ 50.9 µg/mL) | IC50 (CpPI(4)K; CpPI(4)K IC50, 3 μM ATP): 0.005 ± 0.002 µM | CC50 at 96 h (Cytotoxicity assay): > 100 µM | Papp A→B (P-glycoprotein (MDR1); MDCK-MDR1): 25.5 nm/s | Papp B→A (P-glycoprotein (MDR1); MDCK-MDR1): 156 nm/s | efflux ratio (P-glycoprotein (MDR1); MDCK-MDR1): 6.15 | Hepatocytes ER [7]: 91% | half-life [7]: 0.0667 h | half-life (Plasma stability [8]): > 2 h

CCOC(=O)CN(C(=O)c1ccn2ncc(-c3ccc(C(=O)NC)cc3)c2c1)c1ccc(Cl)cc1 [Compound 1, ethyl N-(4-chlorophenyl)-N-(3-(4-(methylcarbamoyl)phenyl)pyrazolo[1,5-a]pyridine-5-carbonyl)glycinate]
half-life (Plasma stability [3]): > 2 h | half-life [4]: 2 h | half-life [5]: 2 h | IC50 (HsPI(4)K): 1.14 ± 0.296 µM | solubility ([6]; FaSSIF): 86 µM (≈ 42.2 µg/mL) | solubility ([6]; pH 6.8, aqueous buffer): 31 µM (≈ 15.2 µg/mL) | IC50 (CpPI(4)K; CpPI(4)K IC50, 3 μM ATP): 0.007 ± 0.002 µM | IC50 (CpPI(4)K; CpPI(4)K IC50, running text): 0.002 to 0.007 µM | CC50 at 96 h (Cytotoxicity assay): 14.7 µM | Papp A→B (P-glycoprotein (MDR1); MDCK-MDR1): 78.9 nm/s | Papp B→A (P-glycoprotein (MDR1); MDCK-MDR1): 74 nm/s | efflux ratio (P-glycoprotein (MDR1); MDCK-MDR1): 0.94 | Hepatocytes ER [7]: 74% | half-life [7]: 0.223 h | half-life (Plasma stability [8]): 0.227 h | efficacy in the mouse model (C. parvum): highly efficacious

CNC(=O)c1ccc(-c2cnn3ccc(C(=O)N(CC(=O)O)c4ccc(Cl)cc4)cc23)cc1 [Compound 2, N-(4-chlorophenyl)-N-(3-(4-(methylcarbamoyl)phenyl)pyrazolo[1,5-a]pyridine-5-carbonyl)glycine]
half-life (Plasma stability [3]): > 2 h | half-life [5]: > 4 h | IC50 (HsPI(4)K): 0.135 ± 0.033 µM | solubility ([6]; FaSSIF): 1000 µM (≈ 463 µg/mL) | solubility ([6]; pH 6.8, aqueous buffer): 708 µM (≈ 328 µg/mL) | IC50 (CpPI(4)K; CpPI(4)K IC50, 3 μM ATP): 0.002 µM | IC50 (CpPI(4)K; CpPI(4)K IC50, running text): 0.002 to 0.007 µM | CC50 at 96 h (Cytotoxicity assay): > 100 µM | Papp A→B (P-glycoprotein (MDR1); MDCK-MDR1): 8.9 nm/s | Papp B→A (P-glycoprotein (MDR1); MDCK-MDR1): 16.5 nm/s | efflux ratio (P-glycoprotein (MDR1); MDCK-MDR1): 1.85 | Hepatocytes ER [7]: 52% | half-life [7]: 0.597 h | half-life (Plasma stability [8]): > 2 h | efficacy in the mouse model (C. parvum): not efficacious in vivo

CNC(=O)c1ccc(-c2cnn3ccc(C(=O)N(C)c4ccc(Cl)c(C(=O)O)c4)cc23)cc1 [Compound 6, 2-chloro-5-(N-methyl-3-(4-(methylcarbamoyl)phenyl)pyrazolo[1,5-a]pyridine-5-carboxamido)benzoic acid]
AUC(0-t) ([1]; day 1): 0.886 µg·h/mL | AUC(0-t) ([1]; day 14): 1.43 µg·h/mL | Cmax ([1]; day 14): 242 ng/mL | Tmax ([1]; day 1): 1 h | Tmax ([1]; day 14): 3 h | AUC ([9]; iv, 1 mg/kg): 1190 nM·h | AUC ([9]; po, 10 mg/kg): 92 nM·h | Cmax ([9]; po, 10 mg/kg): 0.0334 µM | Hepatocytes ER [10]: 33% | half-life ([10]; hepatocytes): > 2.92 h | half-life [5]: > 4 h | IC50 (HsPI(4)K): 0.484 ± 0.119 µM | solubility ([6]; pH 6.8, aqueous buffer, Solubility pH 6.8, pH 6.8): > 1000 µM | AUC(0-t) ([2]; day 1): 0.205 µg·h/mL | AUC(0-t) ([2]; day 14): 0.301 µg·h/mL | Cmax ([2]; day 14): 72.8 ng/mL | Tmax ([2]; day 1): 1.2 h | Tmax ([2]; day 14): 1.15 h | IC50 (CpPI(4)K; CpPI(4)K IC50, 3 μM ATP): 0.031 ± 0.024 µM | CC50 at 96 h (Cytotoxicity assay): > 100 µM | Papp A→B (P-glycoprotein (MDR1); MDCK-MDR1): 5.6 nm/s | efflux ratio (P-glycoprotein (MDR1); MDCK-MDR1): 1.86 | Papp B→A (P-glycoprotein (MDR1); MDCK-MDR1, Permeability B–A, MDCK MDR1, basolateral to apical): 10.4 nm/s | AUC ([11]; iv, 0.1 mg/kg): 31.9 nM·h | AUC ([11]; po, 0.3 mg/kg): 4.7 nM·h | Cmax ([11]; po, 0.3 mg/kg): 0.002 µM | Hepatocytes ER [7]: 18% | half-life [7]: > 2.92 h
